According to ChEMBL document CHEMBL4689842, “EUbOPEN Chemogenomics Library wave 1” (2021):

System: U2OS
Test: Multiplex assay against U2OS
Format: toxicity, cell-based
Conditions: human
Procedure, shortened: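 Cells were classed with CellPathfinder machine-learning gating, first as Hoechst high-intensity objects or normal cells, then (normal cells) as healthy, pyknosed or fragmented nuclei, and finally (pyknosed cells) as mitotic or apoptotic. Staining of live cells at seeding used Hoechst33342, BioTracker Green Microtubule Cytoskeleton Dye, MitoTracker Red and Annexin V Alexa Fluor 680, with imaging on a CQ1 microscope at 37°C and 5% CO2 after compound addition. Tubulin, mitochondrial-mass and membrane-permeability phenotypes are per cents of healthy-nucleus cells.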

[1] = 12 h, 1 µM, compound concentration 1 uM, replicate 1
[2] = 12 h, 1 µM, compound concentration 1 uM, replicate 2
[3] = 12 h, 10 µM, compound concentration 10 uM, replicate 1
[4] = 12 h, 10 µM, compound concentration 10 uM, replicate 2
[5] = 24 h, 1 µM, compound concentration 1 uM, replicate 1
[6] = 24 h, 1 µM, compound concentration 1 uM, replicate 2
[7] = 24 h, 10 µM, compound concentration 10 uM, replicate 1
[8] = 24 h, 10 µM, compound concentration 10 uM, replicate 2
[9] = 48 h, 1 µM, compound concentration 1 uM, replicate 1
[10] = 48 h, 1 µM, compound concentration 1 uM, replicate 2
[11] = 48 h, 10 µM, compound concentration 10 uM, replicate 1
[12] = 48 h, 10 µM, compound concentration 10 uM, replicate 2

S=C(NCCCc1c[nH]cn1)NCCCN(Cc1ccc(Cl)c(Cl)c1)c1ccc(Br)cn1
Population Apoptotic (%) [1]: 56%
Population Fragmented Nuclei (%) [1]: 9%
Population Healthy Nuclei (%) [1]: 76%
Population Hoechst High Intensity Objects (%) [1]: 9%
Population Membrane Permeable-Phenotype (%) [1]: 7%
Population Mitochondria Different-Phenotype (%) [1]: 31%
Population Mitotic Cells (%) [1]: 43%
Population Normal (%) [1]: 90%
Population Pyknosed Nuclei (%) [1]: 13%
Population Tubulin-Different-Phenotype (%) [1]: 32%
Total Cell Count [1]: 193
Population Apoptotic (%) [2]: 0%
Population Fragmented Nuclei (%) [2]: 17%
Population Healthy Nuclei (%) [2]: 82%
Population Hoechst High Intensity Objects (%) [2]: 15%
Population Membrane Permeable-Phenotype (%) [2]: 8%
Population Mitochondria Different-Phenotype (%) [2]: 8%
Population Mitotic Cells (%) [2]: 0%
Population Normal (%) [2]: 84%
Population Pyknosed Nuclei (%) [2]: 0%
Population Tubulin-Different-Phenotype (%) [2]: 4%
Total Cell Count [2]: 79
Population Apoptotic (%) [3]: 88%
Population Fragmented Nuclei (%) [3]: 47%
Population Healthy Nuclei (%) [3]: 4%
Population Hoechst High Intensity Objects (%) [3]: 15%
Population Mitotic Cells (%) [3]: 11%
Population Normal (%) [3]: 84%
Population Pyknosed Nuclei (%) [3]: 48%
Total Cell Count [3]: 133
Population Apoptotic (%) [4]: 93%
Population Fragmented Nuclei (%) [4]: 25%
Population Healthy Nuclei (%) [4]: 2%
Population Hoechst High Intensity Objects (%) [4]: 11%
Population Membrane Permeable-Phenotype (%) [4]: 100%
Population Mitochondria Different-Phenotype (%) [4]: 100%
Population Mitotic Cells (%) [4]: 6%
Population Normal (%) [4]: 88%
Population Pyknosed Nuclei (%) [4]: 72%
Population Tubulin-Different-Phenotype (%) [4]: 100%
Total Cell Count [4]: 33
Population Apoptotic (%) [5]: 66%
Population Fragmented Nuclei (%) [5]: 10%
Population Healthy Nuclei (%) [5]: 76%
Population Hoechst High Intensity Objects (%) [5]: 6%
Population Membrane Permeable-Phenotype (%) [5]: 6%
Population Mitochondria Different-Phenotype (%) [5]: 10%
Population Mitotic Cells (%) [5]: 33%
Population Normal (%) [5]: 93%
Population Pyknosed Nuclei (%) [5]: 12%
Population Tubulin-Different-Phenotype (%) [5]: 14%
Total Cell Count [5]: 199
Population Apoptotic (%) [6]: 0%
Population Fragmented Nuclei (%) [6]: 19%
Population Healthy Nuclei (%) [6]: 80%
Population Hoechst High Intensity Objects (%) [6]: 8%
Population Membrane Permeable-Phenotype (%) [6]: 16%
Population Mitochondria Different-Phenotype (%) [6]: 8%
Population Mitotic Cells (%) [6]: 0%
Population Normal (%) [6]: 91%
Population Pyknosed Nuclei (%) [6]: 0%
Population Tubulin-Different-Phenotype (%) [6]: 20%
Total Cell Count [6]: 79
Population Apoptotic (%) [7]: 97%
Population Fragmented Nuclei (%) [7]: 44%
Population Healthy Nuclei (%) [7]: 5%
Population Hoechst High Intensity Objects (%) [7]: 21%
Population Membrane Permeable-Phenotype (%) [7]: 100%
Population Mitochondria Different-Phenotype (%) [7]: 100%
Population Mitotic Cells (%) [7]: 2%
Population Normal (%) [7]: 78%
Population Pyknosed Nuclei (%) [7]: 49%
Population Tubulin-Different-Phenotype (%) [7]: 100%
Total Cell Count [7]: 149
Population Apoptotic (%) [8]: 100%
Population Fragmented Nuclei (%) [8]: 12%
Population Healthy Nuclei (%) [8]: 24%
Population Hoechst High Intensity Objects (%) [8]: 25%
Population Membrane Permeable-Phenotype (%) [8]: 94%
Population Mitochondria Different-Phenotype (%) [8]: 88%
Population Mitotic Cells (%) [8]: 0%
Population Normal (%) [8]: 74%
Population Pyknosed Nuclei (%) [8]: 62%
Population Tubulin-Different-Phenotype (%) [8]: 88%
Total Cell Count [8]: 34
Population Apoptotic (%) [9]: 28%
Population Fragmented Nuclei (%) [9]: 10%
Population Healthy Nuclei (%) [9]: 58%
Population Hoechst High Intensity Objects (%) [9]: 8%
Population Membrane Permeable-Phenotype (%) [9]: 6%
Population Mitochondria Different-Phenotype (%) [9]: 11%
Population Mitotic Cells (%) [9]: 72%
Population Normal (%) [9]: 91%
Population Pyknosed Nuclei (%) [9]: 30%
Population Tubulin-Different-Phenotype (%) [9]: 10%
Total Cell Count [9]: 211
Population Apoptotic (%) [10]: 22%
Population Fragmented Nuclei (%) [10]: 21%
Population Healthy Nuclei (%) [10]: 54%
Population Hoechst High Intensity Objects (%) [10]: 13%
Population Membrane Permeable-Phenotype (%) [10]: 5%
Population Mitochondria Different-Phenotype (%) [10]: 10%
Population Mitotic Cells (%) [10]: 77%
Population Normal (%) [10]: 86%
Population Pyknosed Nuclei (%) [10]: 24%
Population Tubulin-Different-Phenotype (%) [10]: 15%
Total Cell Count [10]: 76
Population Apoptotic (%) [11]: 92%
Population Fragmented Nuclei (%) [11]: 50%
Population Healthy Nuclei (%) [11]: 2%
Population Hoechst High Intensity Objects (%) [11]: 22%
Population Membrane Permeable-Phenotype (%) [11]: 50%
Population Mitochondria Different-Phenotype (%) [11]: 100%
Population Mitotic Cells (%) [11]: 7%
Population Normal (%) [11]: 77%
Population Pyknosed Nuclei (%) [11]: 46%
Population Tubulin-Different-Phenotype (%) [11]: 100%
Total Cell Count [11]: 177
Population Apoptotic (%) [12]: 100%
Population Fragmented Nuclei (%) [12]: 31%
Population Healthy Nuclei (%) [12]: 41%
Population Hoechst High Intensity Objects (%) [12]: 30%
Population Membrane Permeable-Phenotype (%) [12]: 92%
Population Mitochondria Different-Phenotype (%) [12]: 89%
Population Mitotic Cells (%) [12]: 0%
Population Normal (%) [12]: 69%
Population Pyknosed Nuclei (%) [12]: 26%
Population Tubulin-Different-Phenotype (%) [12]: 92%
Total Cell Count [12]: 43

Cc1ccc2nc(NCCN)c3ncc(C)n3c2c1.O=C(O)C(F)(F)F.O=C(O)C(F)(F)F
Population Apoptotic (%) [1]: 29%
Population Fragmented Nuclei (%) [1]: 6%
Population Healthy Nuclei (%) [1]: 83%
Population Hoechst High Intensity Objects (%) [1]: 1%
Population Membrane Permeable-Phenotype (%) [1]: 6%
Population Mitochondria Different-Phenotype (%) [1]: 17%
Population Mitotic Cells (%) [1]: 70%
Population Normal (%) [1]: 98%
Population Pyknosed Nuclei (%) [1]: 10%
Population Tubulin-Different-Phenotype (%) [1]: 27%
Total Cell Count [1]: 235
Population Apoptotic (%) [2]: 4%
Population Fragmented Nuclei (%) [2]: 8%
Population Healthy Nuclei (%) [2]: 75%
Population Hoechst High Intensity Objects (%) [2]: 13%
Population Mitotic Cells (%) [2]: 95%
Population Normal (%) [2]: 86%
Population Pyknosed Nuclei (%) [2]: 16%
Population Tubulin-Different-Phenotype (%) [2]: 17%
Total Cell Count [2]: 151
Population Apoptotic (%) [3]: 28%
Population Fragmented Nuclei (%) [3]: 17%
Population Healthy Nuclei (%) [3]: 65%
Population Hoechst High Intensity Objects (%) [3]: 8%
Population Membrane Permeable-Phenotype (%) [3]: 17%
Population Mitochondria Different-Phenotype (%) [3]: 11%
Population Mitotic Cells (%) [3]: 71%
Population Normal (%) [3]: 91%
Population Pyknosed Nuclei (%) [3]: 17%
Population Tubulin-Different-Phenotype (%) [3]: 17%
Total Cell Count [3]: 132
Population Apoptotic (%) [4]: 50%
Population Fragmented Nuclei (%) [4]: 27%
Population Healthy Nuclei (%) [4]: 53%
Population Hoechst High Intensity Objects (%) [4]: 12%
Population Membrane Permeable-Phenotype (%) [4]: 15%
Population Mitochondria Different-Phenotype (%) [4]: 13%
Population Mitotic Cells (%) [4]: 50%
Population Normal (%) [4]: 87%
Population Pyknosed Nuclei (%) [4]: 18%
Population Tubulin-Different-Phenotype (%) [4]: 22%
Total Cell Count [4]: 123
Population Apoptotic (%) [5]: 33%
Population Fragmented Nuclei (%) [5]: 2%
Population Healthy Nuclei (%) [5]: 93%
Population Hoechst High Intensity Objects (%) [5]: 1%
Population Membrane Permeable-Phenotype (%) [5]: 7%
Population Mitochondria Different-Phenotype (%) [5]: 19%
Population Mitotic Cells (%) [5]: 66%
Population Normal (%) [5]: 98%
Population Pyknosed Nuclei (%) [5]: 3%
Population Tubulin-Different-Phenotype (%) [5]: 31%
Total Cell Count [5]: 309
Population Apoptotic (%) [6]: 18%
Population Fragmented Nuclei (%) [6]: 6%
Population Healthy Nuclei (%) [6]: 84%
Population Hoechst High Intensity Objects (%) [6]: 8%
Population Mitochondria Different-Phenotype (%) [6]: 32%
Population Mitotic Cells (%) [6]: 81%
Population Normal (%) [6]: 91%
Population Pyknosed Nuclei (%) [6]: 9%
Population Tubulin-Different-Phenotype (%) [6]: 20%
Total Cell Count [6]: 192
Population Apoptotic (%) [7]: 76%
Population Fragmented Nuclei (%) [7]: 27%
Population Healthy Nuclei (%) [7]: 30%
Population Hoechst High Intensity Objects (%) [7]: 8%
Population Membrane Permeable-Phenotype (%) [7]: 32%
Population Mitochondria Different-Phenotype (%) [7]: 26%
Population Mitotic Cells (%) [7]: 23%
Population Normal (%) [7]: 91%
Population Pyknosed Nuclei (%) [7]: 41%
Population Tubulin-Different-Phenotype (%) [7]: 32%
Total Cell Count [7]: 123
Population Apoptotic (%) [8]: 61%
Population Fragmented Nuclei (%) [8]: 29%
Population Healthy Nuclei (%) [8]: 36%
Population Hoechst High Intensity Objects (%) [8]: 14%
Population Membrane Permeable-Phenotype (%) [8]: 24%
Population Mitochondria Different-Phenotype (%) [8]: 42%
Population Mitotic Cells (%) [8]: 38%
Population Normal (%) [8]: 85%
Population Pyknosed Nuclei (%) [8]: 34%
Population Tubulin-Different-Phenotype (%) [8]: 30%
Total Cell Count [8]: 106
